Compound activity deposited in PubChem BioAssay by several laboratories.
In the library only some 1.8% were active in any assay of this set; here they are far more common.
APOBEC3G inh: blocks human APOBEC3G single-stranded DNA deamination | Q9HC16 | inhibition, % at 20 µM | 330,000 tested, 0.28% active | recombinant A3G, ssDNA deamination FAM/TAMRA fluorescence;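 active = inhibition of at least 40% at 20 µM, with no more than 30% in the related APOBEC3A deaminase screen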
Target sequence (Q9HC16 whole entry, looked up): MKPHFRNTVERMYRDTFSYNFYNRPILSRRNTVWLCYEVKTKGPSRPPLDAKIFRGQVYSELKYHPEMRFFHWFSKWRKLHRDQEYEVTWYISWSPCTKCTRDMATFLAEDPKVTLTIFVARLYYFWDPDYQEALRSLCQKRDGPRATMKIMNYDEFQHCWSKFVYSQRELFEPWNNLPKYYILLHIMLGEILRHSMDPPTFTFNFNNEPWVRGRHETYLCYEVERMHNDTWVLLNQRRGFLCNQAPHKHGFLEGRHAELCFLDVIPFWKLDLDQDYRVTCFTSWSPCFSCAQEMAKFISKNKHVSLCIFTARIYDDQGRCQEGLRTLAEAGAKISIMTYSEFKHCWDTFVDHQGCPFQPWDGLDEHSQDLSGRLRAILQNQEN
PHOSPHO1 inh: inhibitors of human PHOSPHO1 phosphatase; recombinant PHOSPHO1, absorbance phosphatase assay; inhibition, % at 13.3 µM; 290,000 tested, 1.1% active; in the data active = inhibition above about 60%
TbMetRS inhib: Trypanosoma brucei MetRS inhibition; 360,000 tested, 0.4% active; purified T. brucei MetRS, ATP depletion, Kinase-Glo luminescence; inhibition, % at 11.9 µM; AID 624268;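 active = inhibition above a per-plate cutoff of the control wells' mean inhibition plus 3 SD, cut at about 5.5% in these data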
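Dosing: 11.9 µM compound single dose, 0.9% DMSO; Assay system: purified T. brucei MetRS enzyme; Measured by: Kinase-Glo luciferase luminescence reporting remaining unconsumed ATP; Schedule: 15 min plus 2 h at 25 °C.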
pCIP destab: lowers stability of the mouse p/CIP coactivator protein; Q05BA5; F442A p/CIP-EGFP cells, EGFP fluorescence, 16 h; decrease of EGFP signal, % at 10 µM; 290,000 tested, 0.01% active;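 active = EGFP signal decrease of at least 30% at 10 µM or well 3 SD below plate mean, unless failing retest; inactive = the rest, including hits failing retest or dose response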
A3A deaminase: blocks human APOBEC3A ssDNA deamination; 330,000 tested, 0.41% active; AID 493011; recombinant A3A, FAM/TAMRA ssDNA deamination fluorescence; inhibition, % at 20 µM; P31941;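 active = at least 40% inhibition at 20 µM here, with at most 30% in a related deaminase screen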
Target sequence (P31941 whole entry, looked up): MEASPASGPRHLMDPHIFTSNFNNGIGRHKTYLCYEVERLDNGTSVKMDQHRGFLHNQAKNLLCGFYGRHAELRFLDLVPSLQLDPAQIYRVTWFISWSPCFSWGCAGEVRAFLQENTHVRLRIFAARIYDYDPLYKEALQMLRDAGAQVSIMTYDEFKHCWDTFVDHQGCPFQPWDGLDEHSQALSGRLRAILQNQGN
A3A conf: APOBEC3A (human) deaminase inhibition, confirmed; shares compounds with A3A deaminase; 1,400 tested, 63% active; recombinant A3A, ssDNA deaminase UDG fluorescence assay; inhibition, % at 20 µM; AID 493151;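 active = inhibition reaching a set limit, 80% of the first screen's cutoff, at 20 µM in any replicate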
UDG A3A counter: UDG inhibition in APOBEC3A counter-screen; shares compounds with A3A deaminase; UDG counterscreen, FAM/TAMRA uracil oligo fluorescence; inhibition, % at 20 µM; 1,000 tested, under 10 active; call rule not given here
Hits are given with their value; – = inactive; · = no result given.

SMILES	APOBEC3G inh	PHOSPHO1 inh	TbMetRS inhib	pCIP destab	A3A deaminase	A3A conf	UDG A3A counter
CCCN(CCC)C1=CC(=[N+]2CCCC2)CC(C)(C)C1	–	–	–	–	60	–	·
CN(C)Cc1c(C(=O)N/N=C/c2ccncc2)nnn1-c1nonc1N	–	–	–	–	48	–	–
CCCNc1c(F)c(F)c2c(C)c3ccccc3nc2c1F	–	–	–	–	42	–	–
CCn1c(/C=C/c2cc[n+](C)cc2)nc2ccccc21	–	–	–	–	53	47	·
C=CCOc1ccc(C(c2c(C(=O)O)[nH]c3ccccc23)c2c(C(=O)O)[nH]c3ccccc23)cc1	–	–	–	–	55	41	–
CCN(CC)C(=O)CC(c1cc(OC)c(OC)c(OC)c1)c1c(OC)cc(OC)c2c(-c3ccccc3)cc(=O)oc12 (stereo not given)	–	–	–	–	–	·	·
CC(CCc1ccccc1)NC(=O)CNC(=O)COc1ccccc1 (stereo not given)	–	–	–	–	–	·	·
COC/C=C/C1=CC2=CC(=O)C(C)(OC(=O)c3ccco3)C(=O)C2=CO1 (stereo not given)	–	–	·	–	58	60	·
CCCCN(C(=O)c1c(CC)noc1C)c1c(N)n(CCCC)c(=O)[nH]c1=O	–	·	–	·	43.9	–	–
O=C(N/N=C/c1ccc2c(c1)OCO2)c1ccc(COCC(F)(F)C(F)F)cc1	–	–	–	–	98	–	–
CCCc1nc2sc3c(SCC(=O)NCc4ccco4)ncnc3c2c2c1CCC2	–	–	–	–	54	42	–
CSc1cccc(N2CC(C(=O)Nc3cccc(S(=O)(=O)N4CCCC4)c3)CC2=O)c1 (stereo not given)	–	·	–	·	56	–	·
COC(=O)c1ccc(NC(=O)CSc2ccccn2)cc1	–	–	–	–	54.7	–	·
CCc1nnc(NC(=O)Cn2c(=O)oc3ccccc32)s1	–	–	–	–	–	·	·
Cc1ccc(C)c(OCCC(=O)OCC(=O)N2c3ccccc3NC(=O)C2(C)C)c1	–	·	–	·	52	56	–
CCOC(=O)c1c(-c2ccco2)csc1NC(=O)COC(=O)c1cnc(C)cn1	–	·	–	·	–	·	·
CC1C[N+](=C2C=C(N3CCOCC3)CC(C)(C)C2)CC(C)O1 (stereo not given)	–	–	–	–	57	65	–
COc1cc2c(cc1OC)C[N+](C)(C)CC2	–	–	–	–	45	75	–
C=CCc1ccc(OCCCCCN2CCOCC2)c(OC)c1	–	–	–	–	–	·	·
O=C(Nc1ccc(-c2csc(Nc3cccc(C(F)(F)F)c3)n2)cc1)c1cc([N+](=O)[O-])cc(C(F)(F)F)c1	–	–	–	–	–	·	·
CCN1C(=NCCOC)N[C@@H](c2ccccc2)[C@H](C(=O)OC)[C@H]1C	–	·	–	·	46	75	–
O=C(Cc1c(F)cccc1Cl)Nc1cc(S(=O)(=O)N2CCOCC2)ccc1N1CCCC1	–	·	–	·	–	·	·
CS(=O)(=O)N(CC(=O)Nc1ccc(S(=O)(=O)N2CCOCC2)cc1)c1ccccc1Cl	–	–	–	–	–	·	·
O=C(COC(=O)c1nc(Cl)c(Cl)c(Cl)c1Cl)c1ccc[nH]1	–	·	–	·	45	–	·
CC(C)COC(=O)N1CC(O)CC1C(=O)Nc1ccc2c(c1)OCO2 (stereo not given)	–	·	–	·	53	81	–
SMILES	APOBEC3G inh	PHOSPHO1 inh	TbMetRS inhib	pCIP destab	A3A deaminase	A3A conf	UDG A3A counter
CCOc1ccc(N(CC(=O)N/N=C/c2ccc(OC(C)C)cc2)S(C)(=O)=O)cc1	–	–	–	–	52	–	·
COc1cc(OC)cc(C(=O)N[C@H](C(=O)NCc2cccs2)C(C)C)c1	–	–	–	–	–	·	·
Cc1cc(C)c(NC(=O)CSc2nnc(-c3ccccn3)n2N)c(Cl)c1	–	–	–	–	–	·	·
O=C(O)c1ccc(N/N=C/C=C/c2ccc([N+](=O)[O-])o2)cc1	–	–	–	–	48	41	·
CC[n+]1ccc(/C=C2\Sc3ccccc3N2CCCS(=O)(=O)[O-])c2ccccc21	–	–	–	–	82.8	92.4	–
COc1ccc(C(=O)N[C@H](C(=O)NCc2cccs2)C(C)C)cc1	–	–	–	–	40	–	–
COc1cc(C(=O)NNC(=O)c2cc(C)[nH]n2)cc(OC)c1OC	–	–	–	–	–	·	·
CCCCOc1ccc(-c2nnn(CC(=O)NCc3ccco3)n2)cc1	–	–	–	–	–	·	·
COc1ccc(C(C(=O)NC2CCCC2)N(C(=O)CNC(=O)c2ccco2)c2cccnc2)cc1 (stereo not given)	–	–	–	–	–	·	·
CCCc1cc(=O)oc2cc(C)cc(OCC(=O)N3C[C@H]4C[C@@H](C3)c3cccc(=O)n3C4)c12	·	·	–	·	·	·	·
O=C(Cc1cccs1)Nc1nnc(Cc2ccccc2)s1	–	–	–	–	64	46	–
Cc1nn(C)c(Cl)c1CN1CCCC(CO)(Cc2ccccc2)C1 (stereo not given)	–	–	–	–	–	·	·
COC(=O)c1[nH]c2ccc(Cl)cc2c1NC(=O)CN1CCc2cc(OC)c(OC)cc2C1	–	–	–	–	41	60	–
CCc1noc(C)c1C(=O)Nc1cc(S(=O)(=O)N2CCOCC2)ccc1N1CCN(CC)CC1	–	·	–	·	48	60	–
CN(C)CC1CCCCC1OC(=O)/C=C/c1ccccc1 (stereo not given)	–	–	–	–	–	·	·
CCOc1cc(/C=C/c2cccc[n+]2C)ccc1OCC(=O)Nc1ccc(C)cc1	–	–	–	–	87	74	–
CC1(C)CC(N2CCOCC2)=CC(=[N+]2CCOCC2)C1	–	–	–	–	66	69	–
COc1ccccc1CCC(=O)OCC(=O)N1c2ccccc2NC(=O)C1(C)C	–	·	–	·	–	·	·
O=C(O)c1[nH]c2ccccc2c1C(c1ccccc1)c1c(C(=O)O)[nH]c2ccccc12	–	·	–	–	–	·	·
CC(=O)NCc1ccc(S(=O)(=O)N/N=C/c2ccc(N(C)C)cc2)cc1	–	–	–	–	–	·	·
CCCc1cc(=O)[nH]c(N/N=C/C=C\c2ccccc2)n1	–	–	–	–	–	·	·
CCN(Cc1ccc(OC)c(F)c1)C(=O)C1CCCO1 (stereo not given)	–	–	–	–	56	32	–
O=C(NCc1ccccn1)c1ccc(S(=O)(=O)Nc2ccccc2F)cc1	–	–	–	–	–	·	·
O=C(NN1CCOCC1)c1ccc(Cl)cc1[N+](=O)[O-]	–	–	–	–	–	·	·
CN(Cc1ccccc1)C(=O)c1ncn(C)c1C(=O)N(C)Cc1ccccc1	–	·	–	·	60.5	66.7	–
S=c1[nH]nc(-c2cccs2)n1/N=C/c1cn(-c2ccccc2)nc1-c1ccccc1	–	–	–	–	–	·	·
COc1cccc(C(Nc2ccccc2)c2ccc3ccc(C)nc3c2O)c1 (stereo not given)	·	·	–	·	·	·	·
CN(C(=O)COC(=O)CSc1cc(Cl)ccc1Cl)c1c(N)n(Cc2ccccc2)c(=O)[nH]c1=O	–	·	–	·	41	–	·
COc1cccc(CNC(=O)c2cccc(S(=O)(=O)N3CCN(C)CC3)c2)c1	–	–	–	–	68	50	–
N/C(=N\OC(=O)COc1cc(Cl)c(Cl)cc1Cl)c1ccccn1	–	–	–	–	–	·	·
